As usually defined, the Kd is the free concentration of one partner at which half of the binding sites on the other are occupied at equilibrium, for simple one-to-one binding. Read a high Kd as a looser complex. Usually half-life stands for the time needed for the level to fall by half in the phase considered. What is called IC50 is the concentration that gives 50% inhibition.

The values below come from ChEMBL document CHEMBL4706684, “Discovering High Potent Hsp90 Inhibitors as Antinasopharyngeal Carcinoma Agents through Fragment Assembling Approach” (J Med Chem, 2021).

The structures appear in SMILES notation. Activity calls are given as the source filed them.

In data set [1] the target is T1, Heat shock protein HSP 90-alpha (Homo sapiens, UniProt P07900). Kind of data set: Binding affinity to HSP90-alpha (unknown origin) expressed in Escherichia coli BL21 by SPR assay. For orientation: In SPR one partner is held on a chip, and binding of the other changes the refractive index at the surface.
Another data set concerns L02. Nature of the data set: Toxicity in human L02 cells assessed as induction of apoptosis at 62.5 to 1000 nM incubated for 12 hrs by Annexin-V/FITC staining based FACS analysis. Conditions: l02, 12 h, 1 µM, dose 62.5-1000 nM. Type of data set: cell-based. (In general: A flow cytometer gives signals particle by particle.)
The target in data set [2] is T1, Heat shock protein HSP 90-alpha. Nature of the data set: Inhibition of HSP90-alpha in human CNE-2 cells assessed as reduction in PKB protein levels at 20 to 500 nM incubated for 24 hrs by immunoblot analysis. The format is cell-based. Conditions: dose 20-500 nM. Summed up: (§1)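 CNE2 cells (RPMI 1640, 10% FBS, 37 °C, 5% CO₂) were incubated with inhibitor for 24 h, then lysed in RIPA buffer on ice for 30 min. Lysates were run on 8–12% SDS-PAGE and transferred to PVDF. Membranes were blocked with 5% milk and probed with primary antibodies overnight, then HRP secondaries. Detection was by chemiluminescence with actin as loading control.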
On the technique in general: Immunoblotting shows a protein as a band on a membrane.

In data set [3] the test system is CNE-2. Kind of data set: Induction of apoptosis in human CNE-2 cells assessed as Bcl-XL degradation at 20 to 500 nM incubated for 24 hrs by immunoblot analysis. Type of data set: functional, cell-based. Conditions: dose 20-500 nM. The gist of the method:
as §1

Data set [4] deals with CNE-2. Nature of the data set: Induction of apoptosis in human CNE-2 cells assessed as reduction in HER2 protein level at 500 nM incubated for 24 hrs by immunoblot analysis. Type of data set: functional, cell-based. Summed up:
as §1

For data set [5], the system named is CNE-2. Kind of data set: Induction of apoptosis in human CNE-2 cells assessed as Bcl-XL degradation at 70 nM incubated for 24 hrs in presence of HSP90-alpha siRNA by immunoblot analysis. Type of data set: functional, cell-based. The gist of the method: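 CNE2 cells were transiently transfected with Hsp90 siRNA (siHsp90-1 or siHsp90-2) at 150 nM final using Lipofectamine 2000. They were then incubated with inhibitor for 24 h and immunoblotted: RIPA lysis, 8–12% SDS-PAGE, PVDF, overnight primary antibodies, HRP secondaries, chemiluminescence, actin as loading control.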

The test system of data set [6] is CNE-2. Kind of data set: Induction of apoptosis in human CNE-2 cells assessed as Bcl-XL degradation at 70 nM incubated for 24 hrs in presence of HSP90-beta siRNA by immunoblot analysis. Type of data set: functional, cell-based.
Data set [7] concerns the target T1, Heat shock protein HSP 90-alpha. Kind of data set: Inhibition of HSP90-alpha in human CNE-2 cells assessed as reduction in PKB protein levels at 70 nM incubated for 24 hrs in presence of HSP90-beta siRNA by immunoblot analysis. The format is cell-based.
Data set [8] is described as follows: Half life in Kunming mouse at 2 mg/kg, iv measured up to 6 hrs by HPLC analysis. Type of data set: ADME, organism-based. Particulars: in vivo. Summed up:
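Male Kunming mice, 9–11 weeks old, about 23 g, four per group, were given a single 2 mg/kg dose intravenously or orally. Blood was sampled at 0, 10, 15, 30 min and 1, 2, 4, 6 h. For each sample, 40 μL plasma was deproteinized with 200 μL acetonitrile and centrifuged 10 min at 12 000 rpm before analysis.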

For data set [9], the target named is T1, Heat shock protein HSP 90-alpha. Nature of the data set: Inhibition of HSP90-alpha (unknown origin) expressed in Escherichia coli BL21 assessed as reduction in ATPase activity in presence of PEP, NADH and ATP by pyruvate kinase/lactic dehydrogenase based coupled enzyme assay.
Data set [10] is described as follows: Binding affinity to HSP90-alpha T184G mutant (unknown origin) expressed in Escherichia coli BL21 by SPR assay. The arrangement: species or system Homo sapiens. Summed up:
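SPR on a Biacore T200 at 25 °C with running buffer PBST (PBS pH 7.4, 0.005% Tween-20). Protein at 20 μg/mL in 10 mM sodium acetate pH 5.0 was immobilized on a CM5 chip, which was equilibrated overnight in PBST. Inhibitor serially diluted from 10 μM was injected at 30 μL/min with 120 s contact and 120 s dissociation.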

The subject of data set [11] is CNE-2. Kind of data set: Induction of apoptosis in human CNE-2 cells assessed as viable cells level at 20 nM incubated for 12 hrs by Annexin-V/FITC staining based FACS analysis (reference value: 96.7%). The format is cell-based. Conditions: read-out: Activity. The gist of the method: (§2)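 CNE2 cells (RPMI 1640 with 10% FBS) were seeded at 5 × 10⁴ cells per well. After 24 h they were treated with compound in 0.05% DMSO for 12 h. Cells were then washed twice with PBS, pelleted, and stained in binding buffer with Annexin V-FITC and PI for flow cytometry.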

Data set [12] relates to CNE-2. Kind of data set: Induction of apoptosis in human CNE-2 cells assessed as early apoptosis cells level at 20 nM incubated for 12 hrs by Annexin-V/FITC staining based FACS analysis (reference value: 1.45%). Conditions: cne-2, 12 h, 0.02 µM. The format is cell-based.
Data set [13] has as its system CNE-2. Kind of data set: Induction of apoptosis in human CNE-2 cells assessed as necrosis cells level at 50 nM incubated for 12 hrs by Annexin-V/FITC staining based FACS analysis (reference value: 1.45%). Type of data set: cell-based. Conditions: cne-2, 12 h, 0.05 µM.
Data set [14] deals with CNE-2. Kind of data set: Induction of apoptosis in human CNE-2 cells assessed as viable cells level at 100 nM incubated for 12 hrs by Annexin-V/FITC staining based FACS analysis (reference value: 96.7%). Type of data set: cell-based. Conditions: read-out: Activity. Summed up: as §2
Data set [15] relates to CNE-2. Kind of data set: Induction of apoptosis in human CNE-2 cells assessed as early apoptosis cells level at 100 nM incubated for 12 hrs by Annexin-V/FITC staining based FACS analysis (reference value: 1.45%). The format is cell-based. Particulars: cne-2, 12 h, 0.1 µM.
The subject of data set [16] is CNE-2. Kind of data set: Induction of apoptosis in human CNE-2 cells assessed as viable cells level at 200 nM incubated for 12 hrs by Annexin-V/FITC staining based FACS analysis (reference value: 96.7%). The format is cell-based. Conditions: read-out: Activity. The gist of the method:
as §2

For data set [17], the system named is CNE-2. Nature of the data set: Induction of apoptosis in human CNE-2 cells assessed as necrosis cells level at 200 nM incubated for 12 hrs by Annexin-V/FITC staining based FACS analysis (reference value: 1.45%). The format is cell-based. Particulars: cne-2, 12 h, 0.2 µM.
The test system of data set [18] is CNE-2. Kind of data set: Induction of apoptosis in human CNE-2 cells assessed as viable cells level at 500 nM incubated for 12 hrs by Annexin-V/FITC staining based FACS analysis (reference value: 96.7%). The format is cell-based. Conditions: read-out: Activity. Summed up:
as §2

The test system of data set [19] is CNE-2. Nature of the data set: Induction of apoptosis in human CNE-2 cells assessed as early apoptosis cells level at 500 nM incubated for 12 hrs by Annexin-V/FITC staining based FACS analysis (reference value: 1.45%). Type of data set: cell-based. Particulars: cne-2, 12 h, 0.5 µM.
Data set [20] deals with CNE-2. Nature of the data set: Induction of apoptosis in human CNE-2 cells assessed as late apoptosis cells level at 500 nM incubated for 12 hrs by Annexin-V/FITC staining based FACS analysis (reference value: 1.45%). The format is cell-based. Conditions: cne-2, 12 h, 0.5 µM.
For data set [21], the system named is CNE-2. Kind of data set: Induction of apoptosis in human CNE-2 cells assessed as viable cells level at 70 nM incubated for 12 hrs by Annexin-V/FITC staining based FACS analysis (reference value: 93.2%). Type of data set: cell-based. Particulars: read-out: Activity. Summed up:
as §2

The test system of data set [22] is CNE-2. Kind of data set: Induction of apoptosis in human CNE-2 cells overexpressing HSP90 assessed as viable cells level at 70 nM incubated for 12 hrs by Annexin-V/FITC staining based FACS analysis (reference value: 93.2%). Type of data set: cell-based. Particulars: read-out: Activity.
A further data set relates to CNE2 (Homo sapiens). Nature of the data set: Induction of apoptosis in human CNE2 cells at 70 nM incubated for 12 hrs in presence of HSP90-alpha siRNA by Annexin-V/FITC staining based FACS analysis. Particulars: cne2, 12 h, 0.07 µM.

As to `CC(C)(C)c1ccc(Cn2cc(-c3cc(O)c(O)c(O)c3)nn2)cc1`, the Kd worked out at 63 nM in [1] and 81400 nM in [10]. Moreover, the Activity entry in the data set with L02 is given as “Non-Toxic”; with CNE-2 [12], 4.08%; in the data set with CNE-2 [13], 0.37%; with CNE-2 [15], 6.22%; in the data set with CNE-2 [17] it was 0.3%; with CNE-2 [19], 33.6%. Further, the Activity was 33.4% in the data set on CNE-2 [20] and “Non-Toxic” in the data set with CNE2 (Homo sapiens). Further, the inhibition result in data set [2] was “Active”. Further, the result in the data set on CNE-2 [3] and with CNE-2 [4] was Active. The result in the data set with CNE-2 [5] and in the data set on CNE-2 [6] was inactive. Moreover, the inhibition entry in [7] is “inactive”. The half-life in [8] is 1.1 h. The half-maximal inhibitory concentration (IC50) in data set [9] came to 160 nM. In addition, in the data set with CNE-2 [11], the viability at 0.02 µM was 93.6%. The viability at 0.1 µM in the data set with CNE-2 [14] was determined as 78.6%. For the same compound, the viability at 0.2 µM in the data set with CNE-2 [16] came out at 75.1%. Moreover, in the data set with CNE-2 [18], the viability at 0.5 µM amounted to 32%. Also, the viability at 0.07 µM in the data set with CNE-2 [21] is 75%; in the data set with CNE-2 [22], 94%.
